# Measurements from ChEMBL document CHEMBL4811272, “A new sulfated triterpene glycoside from the sea cucumber Colochirus quadrangularis, and evaluation of its antifungal, antitumor and immunomodulatory activities” (Bioorg Med Chem, 2021).
# pIC50: −log10 of the molar value. Activity calls are given as the source filed them. The calls are words filed in the database; no cut-off is given here.
# How the values were obtained:
# [1] = test system: HCT-116; experiment: Induction of apoptosis in human HCT-116 cells assessed as decrease in viable cells measured upto 2 times of IC50 concentration by annexin V staining based flow cytometry analysis; format: functional, cell-based
# Method in brief: (§1)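 HCT-116 cells treated with vehicle or three compound concentrations, collected, and stained with Annexin V-FITC and propidium iodide in the dark at 4 °C. Flow cytometry quadrants: Q4 live, Q3 early apoptotic, Q2 late apoptotic, Q1 necrotic. n = 3; ANOVA vs vehicle.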
# [2] = target: Vascular endothelial growth factor receptor 2 (Mus musculus, UniProt P35918); experiment: Inhibition of VEGFR2 in mouse NIH/3T3 cells assessed as reduction of VEGF-stimulated phosphorylation; format: cell-based
# Vascular endothelial growth factor receptor 2, sequence (P35918 whole entry): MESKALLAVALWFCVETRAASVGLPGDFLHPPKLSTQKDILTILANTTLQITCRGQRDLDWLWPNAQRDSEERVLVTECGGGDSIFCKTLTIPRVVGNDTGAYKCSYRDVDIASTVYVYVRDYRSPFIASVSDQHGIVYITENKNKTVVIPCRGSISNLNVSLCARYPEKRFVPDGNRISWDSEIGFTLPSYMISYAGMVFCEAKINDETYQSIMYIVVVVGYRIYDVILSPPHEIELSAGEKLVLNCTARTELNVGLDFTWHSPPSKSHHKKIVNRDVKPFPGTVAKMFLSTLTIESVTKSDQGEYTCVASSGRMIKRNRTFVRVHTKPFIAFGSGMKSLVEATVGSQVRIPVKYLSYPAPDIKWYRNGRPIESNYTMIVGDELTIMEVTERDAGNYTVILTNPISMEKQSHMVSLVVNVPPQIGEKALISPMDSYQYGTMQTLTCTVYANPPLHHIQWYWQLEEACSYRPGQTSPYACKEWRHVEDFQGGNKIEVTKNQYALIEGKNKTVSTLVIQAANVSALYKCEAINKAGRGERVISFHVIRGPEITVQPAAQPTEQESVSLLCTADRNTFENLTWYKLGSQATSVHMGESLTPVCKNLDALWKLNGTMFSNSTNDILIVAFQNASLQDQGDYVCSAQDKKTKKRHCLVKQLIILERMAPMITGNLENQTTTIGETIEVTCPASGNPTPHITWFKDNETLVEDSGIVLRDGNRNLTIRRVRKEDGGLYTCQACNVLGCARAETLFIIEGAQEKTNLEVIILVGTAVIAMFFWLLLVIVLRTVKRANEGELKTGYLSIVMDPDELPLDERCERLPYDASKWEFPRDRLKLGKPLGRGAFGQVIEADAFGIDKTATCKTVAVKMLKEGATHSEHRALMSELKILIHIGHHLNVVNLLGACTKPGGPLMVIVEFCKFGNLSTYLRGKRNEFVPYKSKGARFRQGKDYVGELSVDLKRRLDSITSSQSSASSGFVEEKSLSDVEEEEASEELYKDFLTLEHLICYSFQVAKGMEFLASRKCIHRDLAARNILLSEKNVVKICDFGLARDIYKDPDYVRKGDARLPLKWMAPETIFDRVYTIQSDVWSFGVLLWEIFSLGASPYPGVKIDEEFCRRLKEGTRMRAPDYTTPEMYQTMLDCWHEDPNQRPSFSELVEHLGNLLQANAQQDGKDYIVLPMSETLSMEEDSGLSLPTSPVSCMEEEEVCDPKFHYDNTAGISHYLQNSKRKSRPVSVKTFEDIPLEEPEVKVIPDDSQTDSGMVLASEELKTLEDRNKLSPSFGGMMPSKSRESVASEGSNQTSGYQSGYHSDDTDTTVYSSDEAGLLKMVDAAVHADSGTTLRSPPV
# Method in brief: (§2)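 NIH/3T3 fibroblasts transfected to overexpress VEGFR-2 or PDGFR-β, starved 24 h, then given compound. Stimulation: VEGF 500 ng/mL for VEGFR-2 cells, PDGF-BB 150 ng/mL for PDGFR-β cells. Cells fixed in 4% paraformaldehyde and probed with PY-99 anti-phosphotyrosine, secondary IgG and HRP-avidin. OD 405 nm read after ABTS; IC50 from three independent experiments.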
# [3] = Inhibition of angiogenesis in human HMEC-1 cells assessed as tube formation by matrigel-based assay; format: functional, cell-based
# Method in brief: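 HMEC-1 cells seeded onto solidified Matrigel and exposed to compound, then cultured. Total tube length measured and used to calculate IC50. Three independent experiments.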
# [4] = test system: Bel-7402; experiment: Cytotoxicity against human Bel-7402 cells assessed as reduction in cell viability by sulforhodamine B assay; format: functional, cell-based
# Method in brief: (§3)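 Cells were kept in RPMI-1640 with 10% FBS, 2 mM L-glutamine, 50 μM β-mercaptoethanol and penicillin/streptomycin, at 37 °C in 5% CO2. SRB assay used 100, 10, 1, 0.1 and 0.01 μM, each in triplicate. Percent inhibition was calculated against solvent control OD. IC50 came from Logit curve fitting and is the mean of three independent experiments.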
# [5] = test system: HMEC-1; experiment: Antiproliferative activity against human HMEC-1 cells assessed as inhibition of proliferation by SRB method; format: functional, cell-based
# Method in brief: (§4)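 HMEC-1 endothelial cells seeded and exposed to compound. Proliferation read by SRB and migration by Transwell. IC50 calculated from three independent experiments.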
# [6] = test system: HCT-116; experiment: Induction of apoptosis in human HCT-116 cells assessed as increase in early apoptotic cells measured upto 2 times of IC50 concentration by annexin V staining based flow cytometry analysis; format: functional, cell-based; method in brief: as §1
# [7] = test system: Mus musculus; experiment: Immunomodulatory activity in cyclophosphamide-immunosuppressed KM mouse assessed as increase in carbon particle clearance index in at 50 to 500 mg/kg, IG once daily measured after 14 days; format: functional, organism-based; settings: dose 50-500 mg/kg, time 14.0 day
# Method in brief: (§5)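 KM mice dosed intragastrically once daily for 14 days at 5, 50 or 500 mg/kg; vehicle 0.5% CMC-Na. CTX 50 mg/kg i.p. on days 7, 9 and 11. 1 h after the last dose, 25% Indian ink given i.v. at 0.1 mL/10 g. Blood (20 µL) taken at 2 and 10 min, lysed in 2 mL water, OD 680 nm read. K and α calculated with body, liver and spleen weights. n = 8.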
# [8] = test system: CCRF S-180; experiment: Antitumor activity against mouse S-180 cells implanted in KM mouse assessed as tumor growth inhibition at 5 mg/kg, IG administered everyday for 7 days relative to control; format: functional; settings: CCRF S-180, po, 168 h, time 7 day, read-out: TGI
# Method in brief: (§6)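 S-180 or H22 cells, about 2.5 × 10⁶ per mouse, injected s.c. in the right axilla of wild-type KM mice. Randomized after 24 h and dosed intragastrically for 7 days; sacrificed 24 h after the last dose. TGI = (W_C − W_T)/W_C × 100% from average tumor weight. n = 8; one-way ANOVA vs vehicle.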
# [9] = target: Platelet-derived growth factor receptor beta (Mus musculus, UniProt P05622); experiment: Inhibition of PDGFRbeta in mouse NIH/3T3 cells assessed as reduction of PDGF-BB-stimulated phosphorylation; format: cell-based; method in brief: as §2
# Platelet-derived growth factor receptor beta, sequence (P05622 whole entry): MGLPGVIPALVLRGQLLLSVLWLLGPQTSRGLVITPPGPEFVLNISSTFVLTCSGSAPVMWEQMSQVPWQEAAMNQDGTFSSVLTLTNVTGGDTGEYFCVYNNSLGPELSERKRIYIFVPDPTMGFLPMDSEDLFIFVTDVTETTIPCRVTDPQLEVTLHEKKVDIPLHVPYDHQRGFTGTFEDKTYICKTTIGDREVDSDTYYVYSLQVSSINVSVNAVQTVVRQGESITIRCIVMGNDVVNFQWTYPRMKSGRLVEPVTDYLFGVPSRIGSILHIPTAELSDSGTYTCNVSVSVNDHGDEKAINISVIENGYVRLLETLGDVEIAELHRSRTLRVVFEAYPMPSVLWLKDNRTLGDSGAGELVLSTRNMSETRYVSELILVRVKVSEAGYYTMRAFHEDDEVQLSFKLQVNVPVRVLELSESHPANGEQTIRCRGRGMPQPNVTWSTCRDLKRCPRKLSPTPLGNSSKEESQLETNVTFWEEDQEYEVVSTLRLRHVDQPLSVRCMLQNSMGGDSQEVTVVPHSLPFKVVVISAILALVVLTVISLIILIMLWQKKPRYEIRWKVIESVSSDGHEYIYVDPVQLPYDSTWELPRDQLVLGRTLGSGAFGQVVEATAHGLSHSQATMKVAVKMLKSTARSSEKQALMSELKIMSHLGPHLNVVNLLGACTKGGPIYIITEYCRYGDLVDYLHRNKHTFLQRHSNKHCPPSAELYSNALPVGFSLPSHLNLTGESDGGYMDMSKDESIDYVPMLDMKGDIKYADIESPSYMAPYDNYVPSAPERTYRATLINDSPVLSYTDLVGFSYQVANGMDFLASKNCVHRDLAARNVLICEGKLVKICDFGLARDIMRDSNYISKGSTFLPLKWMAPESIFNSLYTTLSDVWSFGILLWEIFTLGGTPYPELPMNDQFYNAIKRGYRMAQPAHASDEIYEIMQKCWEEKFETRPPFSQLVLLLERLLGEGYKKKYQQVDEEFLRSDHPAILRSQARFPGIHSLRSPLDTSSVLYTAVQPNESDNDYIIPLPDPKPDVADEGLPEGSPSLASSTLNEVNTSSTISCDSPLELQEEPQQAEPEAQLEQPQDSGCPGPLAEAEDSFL
# [10] = test system: H22; experiment: Antitumor activity against mouse H22 cells implanted in KM mouse assessed as tumor growth inhibition at 5 mg/kg, IG administered everyday for 7 days relative to control; format: functional; settings: H22, po, 168 h, time 7 day, read-out: TGI; method in brief: as §6
# [11] = test system: HCT-116; experiment: Induction of apoptosis in human HCT-116 cells assessed as increase in late apoptotic cells measured upto 2 times of IC50 concentration by annexin V staining based flow cytometry analysis; format: functional, cell-based; method in brief: as §1
# [12] = test system: A549; experiment: Cytotoxicity against human A549 cells assessed as reduction in cell viability by sulforhodamine B assay; format: functional, cell-based; method in brief: as §3
# [13] = test system: CCRF S-180; experiment: Antitumor activity against mouse S-180 cells implanted in KM mouse assessed as tumor growth inhibition at 50 mg/kg, IG administered everyday for 7 days relative to control; format: functional; settings: CCRF S-180, po, 168 h, time 7 day, read-out: TGI; method in brief: as §6
# [14] = test system: Candida parapsilosis; experiment: Antifungal activity against clinical strain Candida parapsilosis by microplate reader assay; format: functional; settings: Lodderomyces parapsilosis
# Method in brief: (§7)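 Broth microdilution read by optical density at 630 nm. MIC80 is the first well with about 80% less growth than the drug-free well. Each concentration was run in three replicate wells, and values are means of three independent experiments.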
# [15] = test system: Cryptococcus neoformans; experiment: Antifungal activity against Cryptococcus neoformans ATCC 32609 by microplate reader assay; format: functional; settings: ATTCC32609; method in brief: as §7
# [16] = test system: Bel-7402; experiment: Antitumor activity against human Bel-7402 cells implanted in BALB/c-nu mouse assessed as T/C ratio at 50 mg/kg, IG administered everyday for 7 days relative to control; format: functional; settings: time 7 day
# [17] = test system: Bel-7402; experiment: Antitumor activity against human Bel-7402 cells implanted in BALB/c-nu mouse assessed as tumor growth inhibition at 5 mg/kg, IG administered everyday for 7 days relative to control; format: functional; settings: Bel-7402, po, 168 h, time 7 day, read-out: TGI
# [18] = test system: MKN-28; experiment: Cytotoxicity against human MKN-28 cells assessed as reduction in cell viability by sulforhodamine B assay; format: functional, cell-based; method in brief: as §3
# [19] = test system: Candida albicans; experiment: Antifungal activity against Candida albicans ATCC 76615 by microplate reader assay; format: functional; settings: ATTCC76615; method in brief: as §7
# [20] = test system: HMEC-1; experiment: Antimigratory activity against human HMEC-1 cells assessed as inhibition of cell migration by transwell assay; format: functional, cell-based; method in brief: as §4
# [21] = test system: MCF7; experiment: Cytotoxicity against human MCF7 cells assessed as reduction in cell viability by sulforhodamine B assay; format: functional, cell-based; method in brief: as §3
# [22] = test system: Mus musculus; experiment: Immunomodulatory activity in cyclophosphamide-immunosuppressed KM mouse assessed as improved in phagocytosis function in at 50 to 500 mg/kg, IG once daily measured after 14 days; format: functional, organism-based; settings: dose 50-500 mg/kg, time 14.0 day; method in brief: as §5
# [23] = test system: Candida tropicalis; experiment: Antifungal activity against clinical strain Candida tropicalis by microplate reader assay; format: functional; method in brief: as §7
# [24] = test system: Mus musculus; experiment: Immunomodulatory activity in cyclophosphamide-immunosuppressed KM mouse assessed as improved thymus index in at 50 to 500 mg/kg, IG once daily measured after 14 days; format: functional, organism-based; settings: dose 50-500 mg/kg, time 14.0 day
# Method in brief: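 KM mice dosed intragastrically at 5, 50 or 500 mg/kg; vehicle 0.5% CMC-Na. After five doses, immunized i.p. with 0.2 mL 20% rabbit erythrocytes, and dosing continued for 8 days. CTX 30 mg/kg i.p. on days 2, 4 and 6 after immunization. 1 h after the last dose, spleen and thymus weighed; index in g/kg. n = 8.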
# [25] = test system: Bel-7402; experiment: Antitumor activity against human Bel-7402 cells implanted in BALB/c-nu mouse assessed as T/C ratio at 500 mg/kg, IG administered everyday for 7 days relative to control; format: functional; settings: time 7 day
compound,measurement,setting,value
C=C(C)CCC[C@]1(C)OC(=O)[C@]23CC[C@@H]4C(=CCC5C(C)(C)[C@@H](O[C@@H]6OC[C@@H](OS(=O)(=O)[O-])[C@H](O)[C@H]6O[C@@H]6O[C@H](C)[C@@H](O[C@@H]7OC[C@@H](O)[C@H](O[C@@H]8O[C@H](CO)[C@@H](O)[C@H](OC)[C@H]8O)[C@H]7O)[C@H](O)[C@H]6O)CC[C@@]54C)[C@]2(C)C[C@H](OC(C)=O)[C@@H]31.[Na+] (stereo not given in full),Activity,[1],inactive
same,pIC50,[2],5.66
same,pIC50,[3],7.22
same,pIC50,[4],5.84
same,pIC50,[5],5.80
same,Activity,[6],Active
same,Activity,[7],Active
same,inhibition in vivo at 5 mg/kg,[8],44.2%
same,pIC50,[9],5.32
same,inhibition in vivo at 5 mg/kg,[10],40.1%
same,Activity,[11],Active
same,pIC50,[12],5.90
same,inhibition in vivo at 50 mg/kg,[13],55.5%
same,MIC80,[14],4 µg/mL
same,MIC80,[15],16 µg/mL
same,T/C,[16],42.2%
same,inhibition in vivo at 5 mg/kg,[17],50.1%
same,pIC50,[18],5.74
same,MIC80,[19],4 µg/mL
same,pIC50,[20],7.30
same,pIC50,[21],5.69
same,Activity,[22],Active
same,MIC80,[23],8 µg/mL
same,Activity,[24],Active
same,T/C,[25],32%
